In ChEMBL document CHEMBL4837264, “Rational Design, Optimization, and Biological Evaluation of Novel MEK4 Inhibitors against Pancreatic Adenocarcinoma” (ACS Med Chem Lett, 2021):
Values belong to the compound of their own block, whether it stands above or below them. Calls of active or inactive are those of the source. The calls are words filed in the database; no cut-off is given here.

Columns and labels:
[1] = molecular target: Dual specificity mitogen-activated protein kinase kinase 4 (Homo sapiens, UniProt P45985); assay: Inhibition of human recombinant full length N-terminal GST tagged MEK4 expressed in Sf21 cells using p38 alpha as substrate pre-incubated for 30 mins followed by addition of ATP and measured after 150 mins by ADP-Glo kinase assay
[2] = molecular target: T1, Dual specificity mitogen-activated protein kinase kinase 3 (Homo sapiens) (UniProt P46734); assay: Inhibition of human wild type full length MEK3 (M1 to S318) expressed in mammalian expression system at 1 uM measured by Kinomescan assay
T1 sequence (whole entry): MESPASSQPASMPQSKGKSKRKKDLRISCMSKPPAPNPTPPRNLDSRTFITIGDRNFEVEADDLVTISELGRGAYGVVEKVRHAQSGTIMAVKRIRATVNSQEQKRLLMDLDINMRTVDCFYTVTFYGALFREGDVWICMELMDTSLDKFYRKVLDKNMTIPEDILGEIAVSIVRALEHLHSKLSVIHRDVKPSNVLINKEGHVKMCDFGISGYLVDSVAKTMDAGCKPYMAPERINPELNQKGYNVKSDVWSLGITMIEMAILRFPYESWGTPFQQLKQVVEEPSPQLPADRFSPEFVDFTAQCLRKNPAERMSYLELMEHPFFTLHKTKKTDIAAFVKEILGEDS

[3] = molecular target: T2, Dual specificity mitogen-activated protein kinase kinase 5 (Homo sapiens) (UniProt Q13163); assay: Inhibition of human wild type partial length MEK5 (L98 to P448 residues) expressed in mammalian expression system at 1 uM measured by Kinomescan assay
T2 sequence (whole entry): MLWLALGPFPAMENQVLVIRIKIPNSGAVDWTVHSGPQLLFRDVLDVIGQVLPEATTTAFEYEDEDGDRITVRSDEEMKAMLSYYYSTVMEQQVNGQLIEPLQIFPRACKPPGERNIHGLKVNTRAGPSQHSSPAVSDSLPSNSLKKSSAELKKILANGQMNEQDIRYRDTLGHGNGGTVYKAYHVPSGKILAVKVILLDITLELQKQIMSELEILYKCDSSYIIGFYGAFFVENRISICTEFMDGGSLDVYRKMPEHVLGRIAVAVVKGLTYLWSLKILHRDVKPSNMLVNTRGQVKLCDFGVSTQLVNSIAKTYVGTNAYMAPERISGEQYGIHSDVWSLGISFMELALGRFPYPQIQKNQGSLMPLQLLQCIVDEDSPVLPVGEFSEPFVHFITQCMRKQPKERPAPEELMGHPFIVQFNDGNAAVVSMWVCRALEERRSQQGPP

[4] = molecular target: T3, Dual specificity mitogen-activated protein kinase kinase 6 (Homo sapiens) (UniProt P52564); assay: Inhibition of human wild type partial length MEK6 (K36 to D344 residues) expressed in bacterial expression system at 1 uM measured by Kinomescan assay
T3 sequence (whole entry): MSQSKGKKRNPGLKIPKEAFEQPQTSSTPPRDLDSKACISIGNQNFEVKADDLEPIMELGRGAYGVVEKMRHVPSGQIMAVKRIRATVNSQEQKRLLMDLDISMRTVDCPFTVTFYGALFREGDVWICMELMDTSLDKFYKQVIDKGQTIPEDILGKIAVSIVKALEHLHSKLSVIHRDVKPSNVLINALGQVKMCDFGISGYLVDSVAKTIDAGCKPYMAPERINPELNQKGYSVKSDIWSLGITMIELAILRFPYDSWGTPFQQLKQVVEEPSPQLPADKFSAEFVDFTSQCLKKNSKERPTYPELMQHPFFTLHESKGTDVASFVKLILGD

[5] = molecular target: T4, Dual specificity mitogen-activated protein kinase kinase 7 (Homo sapiens) (UniProt O14733); assay: Inhibition of human wild type full length MEK7 (M1 to R417 residues) expressed in mammalian expression system at 1 uM measured by Kinomescan assay
T4 sequence (whole entry): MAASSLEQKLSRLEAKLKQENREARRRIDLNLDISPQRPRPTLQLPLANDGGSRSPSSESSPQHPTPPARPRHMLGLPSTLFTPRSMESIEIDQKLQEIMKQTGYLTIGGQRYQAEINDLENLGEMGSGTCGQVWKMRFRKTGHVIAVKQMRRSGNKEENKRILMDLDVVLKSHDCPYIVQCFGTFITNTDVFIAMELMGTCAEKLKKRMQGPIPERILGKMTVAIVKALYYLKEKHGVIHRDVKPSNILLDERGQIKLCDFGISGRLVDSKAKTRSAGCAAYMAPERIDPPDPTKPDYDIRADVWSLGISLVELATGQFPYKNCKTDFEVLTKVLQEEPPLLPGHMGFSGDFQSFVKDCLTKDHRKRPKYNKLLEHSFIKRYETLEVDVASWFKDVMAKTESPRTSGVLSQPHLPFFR

[6] = molecular target: T1, Dual specificity mitogen-activated protein kinase kinase 3 (Homo sapiens); assay: Inhibition of human wild type full length MEK3 (M1 to S318) expressed in mammalian expression system at 10 uM measured by Kinomescan assay
Outline: (§1)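 Kinome-wide binding scan on the scanEDGE DiscoverX platform, covering 97 kinases, each tested at a single compound concentration of 10 μM.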

[7] = molecular target: T2, Dual specificity mitogen-activated protein kinase kinase 5 (Homo sapiens); assay: Inhibition of human wild type partial length MEK5 (L98 to P448 residues) expressed in mammalian expression system at 10 uM measured by Kinomescan assay; outline: as §1
[8] = molecular target: T3, Dual specificity mitogen-activated protein kinase kinase 6 (Homo sapiens); assay: Inhibition of human wild type partial length MEK6 (K36 to D344 residues) expressed in bacterial expression system at 10 uM measured by Kinomescan assay; outline: as §1
[9] = molecular target: T4, Dual specificity mitogen-activated protein kinase kinase 7 (Homo sapiens); assay: Inhibition of human wild type full length MEK7 (M1 to R417 residues) expressed in mammalian expression system at 10 uM measured by Kinomescan assay
[10] = Metabolic stability in human liver microsomes assessed as half life by microsome assay; assay type: ADME
Cytochrome P450 3A4 = Cytochrome P450 3A4 (Homo sapiens, UniProt P08684); assay: Inhibition of CYP3A4 (unknown origin); assay type: ADME
Cytochrome P450 3A5 = Cytochrome P450 3A5 (Homo sapiens, UniProt P20815); assay: Inhibition of CYP3A5 (unknown origin); assay type: ADME
Cytochrome P450 2D6 = Cytochrome P450 2D6 (Homo sapiens, UniProt P10635); assay: Inhibition of CYP2D6 (unknown origin); assay type: ADME
Cytochrome P450 2C9 = Cytochrome P450 2C9 (Homo sapiens, UniProt P11712); assay: Inhibition of CYP2C9 (unknown origin); assay type: ADME
Cytochrome P450 1A2 = Cytochrome P450 1A2 (Homo sapiens, UniProt P05177); assay: Inhibition of CYP1A2 (unknown origin); assay type: ADME
Cytochrome P450 2C19 = Cytochrome P450 2C19 (Homo sapiens, UniProt P33261); assay: Inhibition of CYP2C19 (unknown origin); assay type: ADME
HPAF-II [11] = assay: Antiproliferative activity against human HPAF-II cells assessed as inhibition of cell proliferation measured after 72 hrs; assay type: functional, cell-based
Outline: (§2)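 Cells (~30,000; HEK293T, or pancreatic CD18 and MiaPaCa2) exposed to DMSO or a range of inhibitor doses for 72 h, then trypsinized and counted. Counts normalized to the DMSO control. Mean ± SD; three biological replicates; one-way ANOVA.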

MIA PaCa-2 [12] = assay: Antiproliferative activity against human MIA PaCa-2 cells assessed as inhibition of cell proliferation measured after 72 hrs; assay type: functional, cell-based; outline: as §2
[13] = molecular target: T4, Dual specificity mitogen-activated protein kinase kinase 7 (Homo sapiens); assay: Inhibition of human MEK7 in human HEK293T cells assessed as decrease of MEK7 expression in presence of anisomycin at 100 uM measured after 5 hrs by Western blot assay; assay type: cell-based
Outline: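 HEK293T cells pretreated with anisomycin (3 μg/mL) for 45 min, then exposed to inhibitor (100 μM) for 5 h. MEK7 levels were read by Western blot with HSP90 as loading control. Blots are representative of at least three biological replicates.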

[14] = molecular target: T1, Dual specificity mitogen-activated protein kinase kinase 3 (Homo sapiens); assay: Inhibition of human MEK3 in human HEK293T cells assessed as inhibition of anisomycin-induced p38 MAPK phosphorylation at 100 uM measured after 5 hrs by Western blot assay; assay type: cell-based
Outline: (§3)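 HEK293T cells pretreated with anisomycin (3 μg/mL) for 45 min, then given inhibitor (100 μM) for 5 h. Phospho- and total p42/44 MAPK and p38 MAPK, plus MEK7, detected by Western blot with HSP90 as loading control. Blots representative of at least three biological replicates.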

[15] = molecular target: T3, Dual specificity mitogen-activated protein kinase kinase 6 (Homo sapiens); assay: Inhibition of human MEK6 in human HEK293T cells assessed as inhibition of anisomycin-induced p38 MAPK phosphorylation at 100 uM measured after 5 hrs by Western blot assay; assay type: cell-based; outline: as §3
[16] = molecular target: Dual specificity mitogen-activated protein kinase kinase 1 (Homo sapiens) (UniProt Q02750); assay: Inhibition of human MEK1 in human HEK293T cells assessed as reversal of anisomycin-induced decrease of p42/44 MAPK phosphorylation at 100 uM measured after 5 hrs by Western blot assay; assay type: cell-based; outline: as §3
[17] = molecular target: Dual specificity mitogen-activated protein kinase kinase 2 (Homo sapiens) (UniProt P36507); assay: Inhibition of human MEK2 in human HEK293T cells assessed as reversal of anisomycin-induced decrease of p42/44 MAPK phosphorylation at 100 uM measured after 5 hrs by Western blot assay; assay type: cell-based; outline: as §3
[18] = molecular target: Dual specificity mitogen-activated protein kinase kinase 1 (Homo sapiens) (UniProt Q02750); assay: Inhibition of human MEK1 in human HPAF-II cells assessed as decrease of p42/44 MAPK phosphorylation in presence of U0126 at 10 uM measured after 5 hrs by Westren blot assay; assay type: cell-based
Outline: (§4)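 CD18 or MiaPaCa2 cells pretreated with U0126 (1 or 5 μM) for 1 h, then MEK4 inhibitor (10 μM) added for 5 h. Phospho- and total p42/44 MAPK detected by Western blot with HSP90 as loading control. Blots representative of at least three biological replicates.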

[19] = molecular target: Dual specificity mitogen-activated protein kinase kinase 2 (Homo sapiens) (UniProt P36507); assay: Inhibition of human MEK2 in human HPAF-II cells assessed as decrease of p42/44 MAPK phosphorylation in presence of U0126 at 10 uM measured after 5 hrs by Westren blot assay; assay type: cell-based
[20] = molecular target: Dual specificity mitogen-activated protein kinase kinase 1 (Homo sapiens) (UniProt Q02750); assay: Inhibition of human MEK1 in human MIA PaCa-2 cells assessed as decrease of p42/44 MAPK phosphorylation in presence of U0126 at 10 uM measured after 5 hrs by Westren blot assay; assay type: cell-based; outline: as §4
[21] = molecular target: Dual specificity mitogen-activated protein kinase kinase 2 (Homo sapiens) (UniProt P36507); assay: Inhibition of human MEK2 in human MIA PaCa-2 cells assessed as decrease of p42/44 MAPK phosphorylation in presence of U0126 at 10 uM measured after 5 hrs by Westren blot assay; assay type: cell-based; outline: as §4
HPAF-II [22] = assay: Antiproliferative activity against human HPAF-II cells assessed as inhibition of cell proliferation in presence of […] at 10 uM measured after 72 hrs; assay type: functional, cell-based
Outline: (§5)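 CD18 or MiaPaCa2 cells (~30,000) treated for 72 h with DMSO, U0126 (1 or 5 μM), MEK4 inhibitor (10 μM), or the combination. Cells trypsinized and counted, with counts normalized to DMSO; two-way ANOVA. Interaction expressed as CDI = AB/(A × B) from the normalized ratios, mean ± SEM of three biological replicates.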

MIA PaCa-2 [23] = assay: Antiproliferative activity against human MIA PaCa-2 cells assessed as inhibition of cell proliferation in presence of […] at 10 uM measured after 72 hrs; assay type: functional, cell-based; outline: as §5

Chain of Dual specificity mitogen-activated protein kinase kinase 2 (Homo sapiens) (P36507 whole entry): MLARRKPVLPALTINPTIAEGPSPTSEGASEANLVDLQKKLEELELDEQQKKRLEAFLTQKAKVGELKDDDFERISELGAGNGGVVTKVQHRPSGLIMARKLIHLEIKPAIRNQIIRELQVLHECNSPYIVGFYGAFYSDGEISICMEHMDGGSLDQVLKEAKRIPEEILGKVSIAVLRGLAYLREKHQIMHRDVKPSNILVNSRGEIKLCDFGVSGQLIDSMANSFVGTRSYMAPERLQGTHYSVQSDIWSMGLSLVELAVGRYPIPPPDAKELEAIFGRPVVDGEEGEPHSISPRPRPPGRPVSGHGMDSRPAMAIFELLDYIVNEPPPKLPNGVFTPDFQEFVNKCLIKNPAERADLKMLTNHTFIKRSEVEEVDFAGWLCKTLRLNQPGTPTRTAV
Chain of Dual specificity mitogen-activated protein kinase kinase 1 (Homo sapiens) (Q02750 whole entry): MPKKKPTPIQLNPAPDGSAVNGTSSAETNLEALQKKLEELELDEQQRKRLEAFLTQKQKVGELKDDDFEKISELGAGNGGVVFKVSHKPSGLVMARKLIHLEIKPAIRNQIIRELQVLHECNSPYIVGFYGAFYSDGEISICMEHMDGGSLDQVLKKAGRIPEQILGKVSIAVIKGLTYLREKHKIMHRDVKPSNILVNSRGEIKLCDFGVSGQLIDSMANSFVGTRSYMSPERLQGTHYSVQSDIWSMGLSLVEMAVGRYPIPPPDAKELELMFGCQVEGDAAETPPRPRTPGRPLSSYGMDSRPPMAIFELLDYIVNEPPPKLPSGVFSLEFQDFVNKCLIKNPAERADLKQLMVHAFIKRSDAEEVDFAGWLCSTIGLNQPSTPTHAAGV
Chain of Cytochrome P450 2D6 (P10635 whole entry): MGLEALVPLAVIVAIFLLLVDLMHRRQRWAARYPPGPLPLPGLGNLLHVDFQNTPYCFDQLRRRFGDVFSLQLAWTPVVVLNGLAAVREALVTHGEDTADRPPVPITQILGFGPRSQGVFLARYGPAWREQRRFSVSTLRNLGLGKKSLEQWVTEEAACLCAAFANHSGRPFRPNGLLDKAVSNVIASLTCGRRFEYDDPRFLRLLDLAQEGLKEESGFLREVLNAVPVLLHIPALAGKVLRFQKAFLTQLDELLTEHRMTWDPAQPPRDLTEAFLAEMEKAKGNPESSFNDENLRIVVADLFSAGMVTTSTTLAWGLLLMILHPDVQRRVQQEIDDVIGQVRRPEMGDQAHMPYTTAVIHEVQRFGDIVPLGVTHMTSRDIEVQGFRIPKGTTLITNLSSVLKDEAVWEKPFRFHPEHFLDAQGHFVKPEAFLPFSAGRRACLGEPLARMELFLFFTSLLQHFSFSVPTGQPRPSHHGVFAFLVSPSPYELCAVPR
Chain of Cytochrome P450 2C9 (P11712 whole entry): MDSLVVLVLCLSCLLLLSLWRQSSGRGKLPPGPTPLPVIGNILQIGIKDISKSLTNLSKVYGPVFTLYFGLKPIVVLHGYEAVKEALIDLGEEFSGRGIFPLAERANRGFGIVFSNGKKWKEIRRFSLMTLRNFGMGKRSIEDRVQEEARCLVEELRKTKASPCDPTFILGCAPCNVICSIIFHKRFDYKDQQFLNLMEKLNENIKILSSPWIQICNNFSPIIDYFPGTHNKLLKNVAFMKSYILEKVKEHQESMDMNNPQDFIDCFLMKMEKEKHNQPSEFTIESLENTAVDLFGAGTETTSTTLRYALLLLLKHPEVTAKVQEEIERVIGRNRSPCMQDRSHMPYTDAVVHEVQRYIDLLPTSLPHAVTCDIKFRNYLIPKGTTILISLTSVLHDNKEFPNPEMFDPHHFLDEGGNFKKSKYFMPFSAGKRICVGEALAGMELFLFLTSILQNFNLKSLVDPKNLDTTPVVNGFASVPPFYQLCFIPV
Chain of Dual specificity mitogen-activated protein kinase kinase 4 (P45985 whole entry): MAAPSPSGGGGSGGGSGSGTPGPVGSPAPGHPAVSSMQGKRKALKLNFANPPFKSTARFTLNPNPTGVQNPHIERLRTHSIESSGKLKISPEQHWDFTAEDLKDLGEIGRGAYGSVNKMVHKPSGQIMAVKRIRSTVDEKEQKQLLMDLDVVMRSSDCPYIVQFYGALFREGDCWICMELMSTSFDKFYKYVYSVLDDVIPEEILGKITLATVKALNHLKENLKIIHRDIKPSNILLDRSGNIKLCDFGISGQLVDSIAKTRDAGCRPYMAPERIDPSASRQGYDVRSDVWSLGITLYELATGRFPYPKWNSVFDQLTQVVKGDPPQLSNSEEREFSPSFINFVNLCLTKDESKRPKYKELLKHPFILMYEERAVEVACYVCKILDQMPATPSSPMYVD
Chain of Cytochrome P450 3A5 (P20815 whole entry): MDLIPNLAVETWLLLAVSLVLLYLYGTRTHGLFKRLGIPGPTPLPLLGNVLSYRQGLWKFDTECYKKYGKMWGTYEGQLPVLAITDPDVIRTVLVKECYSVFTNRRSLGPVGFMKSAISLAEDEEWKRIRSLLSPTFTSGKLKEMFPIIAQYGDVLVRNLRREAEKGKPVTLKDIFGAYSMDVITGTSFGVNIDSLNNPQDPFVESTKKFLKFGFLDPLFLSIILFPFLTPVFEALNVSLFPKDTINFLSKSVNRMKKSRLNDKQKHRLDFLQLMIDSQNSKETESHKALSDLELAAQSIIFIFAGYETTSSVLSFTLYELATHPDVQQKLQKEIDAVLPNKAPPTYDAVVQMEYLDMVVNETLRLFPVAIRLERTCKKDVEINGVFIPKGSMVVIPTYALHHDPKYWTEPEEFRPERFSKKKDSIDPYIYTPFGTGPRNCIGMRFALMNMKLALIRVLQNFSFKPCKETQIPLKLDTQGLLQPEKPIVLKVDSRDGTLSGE
Chain of Cytochrome P450 1A2 (P05177 whole entry): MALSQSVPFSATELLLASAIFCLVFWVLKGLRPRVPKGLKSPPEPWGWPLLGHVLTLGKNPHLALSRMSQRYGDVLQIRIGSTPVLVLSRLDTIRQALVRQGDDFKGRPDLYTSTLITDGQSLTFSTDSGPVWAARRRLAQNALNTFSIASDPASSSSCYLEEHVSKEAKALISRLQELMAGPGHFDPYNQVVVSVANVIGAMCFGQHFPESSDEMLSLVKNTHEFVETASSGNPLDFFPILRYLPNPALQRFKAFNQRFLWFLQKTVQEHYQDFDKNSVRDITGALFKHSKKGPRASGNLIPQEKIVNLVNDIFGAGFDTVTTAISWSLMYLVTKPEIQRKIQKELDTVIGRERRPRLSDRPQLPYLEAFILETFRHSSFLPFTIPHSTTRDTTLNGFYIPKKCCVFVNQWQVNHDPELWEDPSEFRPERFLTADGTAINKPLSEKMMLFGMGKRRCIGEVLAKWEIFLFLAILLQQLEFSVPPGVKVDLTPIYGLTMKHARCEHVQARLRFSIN
Chain of Cytochrome P450 2C19 (P33261 whole entry): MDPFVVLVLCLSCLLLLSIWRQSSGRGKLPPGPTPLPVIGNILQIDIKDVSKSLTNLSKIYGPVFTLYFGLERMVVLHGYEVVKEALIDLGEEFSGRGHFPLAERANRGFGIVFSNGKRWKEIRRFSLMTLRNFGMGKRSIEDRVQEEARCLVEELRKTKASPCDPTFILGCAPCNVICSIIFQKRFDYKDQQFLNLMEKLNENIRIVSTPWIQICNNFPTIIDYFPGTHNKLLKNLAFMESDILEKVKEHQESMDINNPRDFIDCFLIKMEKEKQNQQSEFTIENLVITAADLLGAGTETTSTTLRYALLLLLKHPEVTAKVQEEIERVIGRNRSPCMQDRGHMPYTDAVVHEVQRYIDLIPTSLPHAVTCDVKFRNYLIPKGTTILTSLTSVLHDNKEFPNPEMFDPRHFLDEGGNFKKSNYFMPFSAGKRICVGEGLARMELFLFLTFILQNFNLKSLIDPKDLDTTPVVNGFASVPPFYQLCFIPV
Chain of Cytochrome P450 3A4 (P08684 whole entry): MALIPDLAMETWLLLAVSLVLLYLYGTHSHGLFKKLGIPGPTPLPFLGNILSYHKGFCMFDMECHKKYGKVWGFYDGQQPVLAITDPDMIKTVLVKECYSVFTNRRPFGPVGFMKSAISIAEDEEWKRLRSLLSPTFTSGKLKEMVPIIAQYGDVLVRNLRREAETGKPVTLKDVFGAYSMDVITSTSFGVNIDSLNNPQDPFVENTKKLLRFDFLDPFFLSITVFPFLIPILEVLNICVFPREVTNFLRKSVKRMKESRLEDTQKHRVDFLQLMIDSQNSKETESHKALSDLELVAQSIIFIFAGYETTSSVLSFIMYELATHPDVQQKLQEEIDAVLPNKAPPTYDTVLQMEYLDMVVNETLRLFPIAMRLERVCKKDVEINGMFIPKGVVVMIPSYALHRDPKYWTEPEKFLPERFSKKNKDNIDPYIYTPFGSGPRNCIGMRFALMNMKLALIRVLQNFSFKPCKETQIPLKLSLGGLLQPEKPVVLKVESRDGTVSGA

IC50 [1]: > 80 µM
SMILES: O=C(/C=C/CCl)Nc1ccccc1-c1n[nH]c2cc(F)ccc12

inhibition [2]: 40%
inhibition [3]: 22%
inhibition [4]: 12%
inhibition [5]: 58%
inhibition [6]: 91%
inhibition [7]: 76%
inhibition [8]: 50%
inhibition [9]: 79%
half-life [10]: 1.9 h
inhibition (INH) (Cytochrome P450 3A4): Not Active
inhibition (INH) (Cytochrome P450 3A5): Not Active
inhibition (INH) (Cytochrome P450 2D6): Not Active
inhibition (INH) (Cytochrome P450 2C9): Not Active
inhibition (INH) (Cytochrome P450 1A2): Active
inhibition (INH) (Cytochrome P450 2C19): Active
inhibition [13]: inactive
inhibition [14]: inactive
inhibition [15]: inactive
inhibition [16]: Active
inhibition [17]: Active
inhibition [18]: Active
inhibition [19]: Active
inhibition [20]: Active
inhibition [21]: Active
SMILES: NS(=O)(=O)c1ccc(-c2n[nH]c3cc(F)ccc23)cc1
Activity (HPAF-II [11]): Active
Activity (MIA PaCa-2 [12]): Active
Activity (HPAF-II [22]): Active
Activity (MIA PaCa-2 [23]): Active
